Results: ChEMBL document CHEMBL3120066, “Discovery of a novel class of potent HCV NS4B inhibitors: SAR studies on piperazinone derivatives” (J Med Chem, 2014)

Test system: not listed separately
Test: Half life in human liver microsomes
Assay type: ADME
Settings: not given

half-life | SMILES
17 min | C/C=C/[C@H]1CN(C(=O)c2cc(-c3ccc(F)cc3)on2)[C@@H](CC(C)C)C(=O)N1
29 min | CC(C)C[C@H]1C(=O)N[C@@H](C2CCCC2)CN1C(=O)c1cc(-c2ccc(F)cc2)on1
54 min | CC(C)C[C@H]1C(=O)N[C@@H](c2ccccc2)CN1C(=O)c1cc(-c2ccc(F)cc2)on1

Test system: Hepatitis C virus
Test: Antiviral activity against HCV1a infected in clone A and ET-lunet cells assessed as inhibition of viral replication after 4 days by RT-PCR analysis
Assay type: functional, organism-based, Hepacivirus hominis
Settings: subtype 1a, 96 h
Summary of the method: (§1)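 Run in HCV genotype 1a and 1b replicon cells; each reported value is the mean of n = 2 independent determinations.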

EC50 | SMILES
0.56 µM | O=C(NCc1cccs1)c1cc2nc(-c3ccco3)cc(C(F)(F)Cl)n2n1 [ANGUIZOLE]

Test system: Hepatitis C virus
Test: Antiviral activity against HCV1b infected in clone A and ET-lunet cells assessed as inhibition of viral replication after 4 days by RT-PCR analysis
Assay type: functional, organism-based, Hepacivirus hominis
Settings: genotype 1b, 96 h
Summary of the method: as §1

EC90 | EC50 | SMILES
1.4 µM |  | CC(C)C[C@H]1CN(C(=O)c2noc(-c3ccccc3)n2)[C@@H](CC(C)C)C(=O)N1
> 10 µM |  | COC(=O)c1ccc(/C=C/C(=O)N2C[C@H](CC(C)C)NC(=O)[C@@H]2CC(C)C)cc1
> 10 µM |  | CC(C)C[C@H]1CN(C(=O)/C=C/c2ccc([N+](=O)[O-])cc2)[C@@H](CC(C)C)C(=O)N1
1.6 µM |  | CC(C)C[C@H]1CN(C(=O)/C=C/c2ccc(Cl)cc2)[C@@H](CC(C)C)C(=O)N1
1.5 µM |  | CC(C)C[C@H]1CN(C(=O)/C=C/c2ccc(F)cc2)[C@@H](CC(C)C)C(=O)N1
0.47 µM |  | CC(C)C[C@H]1CN(C(=O)c2cc(-c3ccc(Br)cc3)on2)[C@@H](CC(C)C)C(=O)N1
> 10 µM |  | CC(C)C[C@H]1CN(C(=O)/C=C\c2ccccc2)[C@@H](CC(C)C)C(=O)N1
1.5 µM |  | CC(C)C[C@H]1CN(C(=O)/C=C/c2ccc(F)c(F)c2)[C@@H](CC(C)C)C(=O)N1
3.2 µM |  | CC(C)C[C@H]1CN(C(=O)C#Cc2ccccc2)[C@@H](CC(C)C)C(=O)N1
7.8 µM |  | CC(C)C[C@H]1CN(C(=O)/C=C/c2ccc(Br)cc2)[C@@H](CC(C)C)C(=O)N1
> 5.8 µM |  | CC(C)C[C@H]1CN(C(=O)c2ccc(-c3ccccc3)o2)[C@@H](CC(C)C)C(=O)N1
> 10 µM |  | CC(C)C[C@H]1CN(C(=O)c2cn(-c3ccccc3)cn2)[C@@H](CC(C)C)C(=O)N1
0.13 µM |  | CC(C)C[C@H]1CN(C(=O)c2cc(-c3ccc(F)cc3)on2)[C@@H](CC(C)C)C(=O)N1
> 10 µM |  | CC(C)C[C@H]1CN(C(=O)c2cccc(-c3ccccc3)c2)[C@@H](CC(C)C)C(=O)N1
3.3 µM |  | CC(C)C[C@H]1CN(C/C=C/c2ccccc2)[C@@H](CC(C)C)C(=O)N1
1.5 µM |  | CC(C)C[C@H]1CN(C(=O)/C=C/c2ccc(F)cc2F)[C@@H](CC(C)C)C(=O)N1
2.3 µM |  | CC(C)C[C@H]1CN(C(=O)/C=C/c2ccccc2)[C@@H](CC(C)C)C(=O)N1
> 10 µM |  | CC(C)C[C@H]1CN(C(=O)/C=C/c2ccc(N(C)C)cc2)[C@@H](CC(C)C)C(=O)N1
0.29 µM |  | CC(C)C[C@H]1CN(C(=O)c2cc(-c3ccc(Cl)cc3)on2)[C@@H](CC(C)C)C(=O)N1
1.54 µM |  | Cc1ccc(-c2cc(C(=O)N3C[C@H](CC(C)C)NC(=O)[C@@H]3CC(C)C)no2)cc1
5.3 µM |  | Cc1ccc(/C=C/C(=O)N2C[C@H](CC(C)C)NC(=O)[C@@H]2CC(C)C)cc1
8.1 µM |  | CC(C)C[C@H]1CN(C(=O)/C=C/c2ccc(C(F)(F)F)cc2)[C@@H](CC(C)C)C(=O)N1
9.7 µM |  | CC(C)C[C@H]1CN(C(=O)/C=C/c2ccccc2Cl)[C@@H](CC(C)C)C(=O)N1
> 10 µM |  | CC(C)C[C@H]1CN(C(=O)/C=C/c2ccc(S(C)(=O)=O)cc2)[C@@H](CC(C)C)C(=O)N1

The next lines start with the molecule.

SMILES | EC90 | EC50
C/C=C/[C@H]1CN(C(=O)c2cc(-c3ccc(F)cc3)on2)[C@@H](CC(C)C)C(=O)N1 | 0.06 µM | 
CC[C@@H](C)[C@H]1CN(C(=O)c2cc(-c3ccc(F)cc3)on2)[C@@H](CC(C)C)C(=O)N1 | > 10 µM | 
CC(C)C[C@@H]1CN(C(=O)[C@@H]2C[C@H]2c2ccccc2)[C@@H](CC(C)C)C(=O)N1 | > 10 µM | 
CC(C)C[C@H]1C(=O)N[C@@H](CC(C(F)(F)F)C(F)(F)F)CN1C(=O)c1cc(-c2ccc(F)cc2)on1 | 7.25 µM | 
CCc1cc2c(cc1F)c(C#N)c(-c1ccc(S(=O)(=O)N[C@@H](C)C(F)(F)F)cn1)n2-c1ncccn1 |  | 0.0017 µM
CSC[C@H]1CN(C(=O)c2cc(-c3ccc(F)cc3)on2)[C@@H](CC(C)C)C(=O)N1 | 0.24 µM | 
CC(C)C[C@H]1CN(C(=O)C2CC2)[C@@H](CC(C)C)C(=O)N1 | > 10 µM | 
CC[C@H]1C(=O)N[C@@H](CC(C)C)CN1C(=O)[C@@H]1C[C@H]1c1ccccc1 | > 10 µM | 
CC(C)C[C@H]1C(=O)N[C@@H](CO)CN1C(=O)c1cc(-c2ccc(F)cc2)on1 | > 10 µM | 
COc1ccc(-c2cc(C(=O)N3C[C@H](CC(C)C)NC(=O)[C@@H]3CC(C)C)no2)cc1 | 1.35 µM | 
CC(C)C[C@H]1C(=O)N[C@@H](c2ccsc2)CN1C(=O)c1cc(-c2ccc(F)cc2)on1 | 0.026 µM | 
CC(C)C[C@H]1C(=O)N[C@@H](C2CCCC2)CN1C(=O)c1cc(-c2ccc(F)cc2)on1 | 0.09 µM | 
CC(C)C[C@H]1CN(C(=O)c2coc(-c3ccccc3)n2)[C@@H](CC(C)C)C(=O)N1 | > 10 µM | 
CC(C)C[C@H]1C(=O)N[C@@H](CC(C)(C)C)CN1C(=O)c1cc(-c2ccc(F)cc2)on1 | 2 µM | 
CC(C)C[C@H]1C(=O)N[C@@H](C2CCSCC2)CN1C(=O)c1cc(-c2ccc(F)cc2)on1 | 0.87 µM | 
CC(C)C[C@H]1C(=O)N[C@@H](c2nccs2)CN1C(=O)c1cc(-c2ccc(F)cc2)on1 | > 10 µM | 
CC(C)C[C@H]1C(=O)N[C@@H](c2ccccc2)CN1C(=O)c1cc(-c2ccc(F)cc2)on1 | 0.06 µM | 
CC[C@H]1CN(C(=O)c2cc(-c3ccc(F)cc3)on2)[C@@H](CC(C)C)C(=O)N1 | 0.71 µM | 
Cc1ccc([C@H]2CN(C(=O)c3cc(-c4ccc(F)cc4)on3)[C@@H](CC(C)C)C(=O)N2)s1 | 0.18 µM | 
CC[C@H](C)[C@H]1CN(C(=O)[C@@H]2C[C@H]2c2ccccc2)[C@@H](CC(C)C)C(=O)N1 | > 10 µM | 
CCC[C@H]1CN(C(=O)c2cc(-c3ccc(F)cc3)on2)[C@@H](CC(C)C)C(=O)N1 | 0.1 µM | 
CC(C)C[C@H]1C(=O)N[C@@H](c2ncco2)CN1C(=O)c1cc(-c2ccc(F)cc2)on1 | > 10 µM | 
CC(C)C[C@H]1C(=O)N[C@@H](c2cc[nH]c2)CN1C(=O)c1cc(-c2ccc(F)cc2)on1 | 0.063 µM | 
COC[C@H]1CN(C(=O)c2cc(-c3ccc(F)cc3)on2)[C@@H](CC(C)C)C(=O)N1 | > 10 µM | 
Cc1ccsc1[C@H]1CN(C(=O)c2cc(-c3ccc(F)cc3)on2)[C@@H](CC(C)C)C(=O)N1 | 0.68 µM | 
CC(C)C[C@H]1CN(C(=O)c2csc(-c3ccccc3)n2)[C@@H](CC(C)C)C(=O)N1 | > 7.9 µM | 
CC(C)C[C@H]1C(=O)N[C@@H](C2CC2)CN1C(=O)c1cc(-c2ccc(F)cc2)on1 | 1.1 µM | 

SMILES | EC90 | EC50
CC(C)C[C@H]1C(=O)N[C@@H](C2CCCCC2)CN1C(=O)c1cc(-c2ccc(F)cc2)on1 | 0.19 µM | 
CC(C)C[C@H]1C(=O)N[C@@H](C(C)C)CN1C(=O)c1cc(-c2ccc(F)cc2)on1 | 0.17 µM | 
O=C(NCc1cccs1)c1cc2nc(-c3ccco3)cc(C(F)(F)Cl)n2n1 [ANGUIZOLE] |  | 0.31 µM
CC(C)C[C@H]1CN(C(=O)c2cc(-c3ccc([N+](=O)[O-])cc3)on2)[C@@H](CC(C)C)C(=O)N1 | 2.6 µM | 
CC(C)C[C@H]1C(=O)N[C@@H](c2ccccc2F)CN1C(=O)c1cc(-c2ccc(F)cc2)on1 | 0.1 µM | 
CCC[C@H]1CN(C(=O)[C@@H]2C[C@H]2c2ccccc2)[C@@H](CC(C)C)C(=O)N1 | 0.9 µM | 
CC(C)C[C@H]1C(=O)N[C@@H](c2ccc(C(F)(F)F)cc2)CN1C(=O)c1cc(-c2ccc(F)cc2)on1 | 2.75 µM | 
CC(C)C[C@H]1C(=O)N[C@@H](c2ccc[nH]2)CN1C(=O)c1cc(-c2ccc(F)cc2)on1 | 0.68 µM | 
CC(C)C[C@H]1C(=O)N[C@@H](CN(C)C)CN1C(=O)c1cc(-c2ccc(F)cc2)on1 | 2.74 µM | 
CC(C)C[C@H]1CN(C(=O)c2cc(-c3ccccc3)on2)[C@@H](CC(C)C)C(=O)N1 | 1.1 µM | 
CC(C)C[C@H]1CN(C(=O)[C@@H]2C[C@H]2c2ccccc2)[C@@H](CC(C)C)C(=O)N1C | 8.8 µM | 
CC(C)C[C@H]1CN(C(=O)c2cc(-c3ccc(F)c(F)c3)on2)[C@@H](CC(C)C)C(=O)N1 | 0.65 µM | 
CC(C)C[C@H]1CN(C(=O)c2cc(-c3ccc(F)cc3F)on2)[C@@H](CC(C)C)C(=O)N1 | 0.68 µM | 
CC(C)C[C@H]1CN(C(=O)c2c[nH]c(-c3ccccc3)n2)[C@@H](CC(C)C)C(=O)N1 | > 10 µM | 
CC(C)C[C@H]1CN(C(=O)c2cc(-c3ccccc3)[nH]n2)[C@@H](CC(C)C)C(=O)N1 | > 10 µM | 
CC(C)C[C@H]1CN(C(=O)c2cc(-c3ccc(N(C)C)cc3)on2)[C@@H](CC(C)C)C(=O)N1 | > 10 µM | 
CC(C)C[C@H]1CN(C(=O)[C@@H]2C[C@H]2c2ccccc2)[C@H](CC(C)C)C(=O)N1 | > 10 µM | 
CC(C)C[C@H]1C(=O)N[C@@H](C2CCOCC2)CN1C(=O)c1cc(-c2ccc(F)cc2)on1 | 0.47 µM | 
CC(C)C[C@H]1C(=O)N[C@@H](C2CCC2)CN1C(=O)c1cc(-c2ccc(F)cc2)on1 | 0.69 µM | 
Cc1ccc([C@H]2CN(C(=O)c3cc(-c4ccc(F)cc4)on3)[C@@H](CC(C)C)C(=O)N2)cc1 | 0.76 µM | 
CC(C)C[C@H]1C(=O)N[C@@H](c2ccsc2Cl)CN1C(=O)c1cc(-c2ccc(F)cc2)on1 | 0.004 µM | 
CC(C)C[C@H]1C(=O)N[C@@H](CC2CC2)CN1C(=O)c1cc(-c2ccc(F)cc2)on1 | 0.45 µM | 
CC(C)C[C@H]1C(=O)N[C@@H](C(C)(C)C)CN1C(=O)c1cc(-c2ccc(F)cc2)on1 | 1.8 µM | 
CC(C)C[C@H]1CN(C(=O)[C@@H]2C[C@H]2c2ccccc2)[C@@H](CC(C)C)CN1 | > 10 µM | 
CSCC[C@H]1CN(C(=O)c2cc(-c3ccc(F)cc3)on2)[C@@H](CC(C)C)C(=O)N1 | 0.39 µM | 
CC(C)C[C@H]1CN(C(=O)c2cc(-c3ccc(C#N)cc3)on2)[C@@H](CC(C)C)C(=O)N1 | 1.53 µM | 
CCCC[C@H]1CN(C(=O)c2cc(-c3ccc(F)cc3)on2)[C@@H](CC(C)C)C(=O)N1 | 0.53 µM | 
